Laboratory results from ChEMBL document CHEMBL1126650, “Synthesis and structure-activity relationships of novel benzimidazole and imidazo[4,5-b]pyridine acid derivatives as thromboxane A2 receptor antagonists” (J Med Chem, 1993).

Tests used:
[1] = molecular target: T1, Thromboxane A2 receptor (Homo sapiens) (UniProt P21731); assay: Tested in vitro for percent inhibition against TXA2 / PGH-2 receptor using [125I]PTA-OH in human platelets at 10 e-7 M
T1 sequence (whole entry): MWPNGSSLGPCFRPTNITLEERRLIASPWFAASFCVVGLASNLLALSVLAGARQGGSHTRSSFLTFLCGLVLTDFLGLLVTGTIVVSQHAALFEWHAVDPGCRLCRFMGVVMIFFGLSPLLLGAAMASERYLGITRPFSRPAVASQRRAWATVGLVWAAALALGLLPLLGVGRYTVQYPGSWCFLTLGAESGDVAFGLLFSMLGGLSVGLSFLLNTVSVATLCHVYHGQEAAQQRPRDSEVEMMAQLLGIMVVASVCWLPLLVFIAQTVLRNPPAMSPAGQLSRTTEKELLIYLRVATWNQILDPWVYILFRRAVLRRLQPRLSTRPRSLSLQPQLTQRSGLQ
Procedure, shortened: (§1)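 Washed human platelets from volunteer blood drawn into EDTA 5 mM and indomethacin 20 µM (final); PRP at 200 g, pellet at 2000 g. 5 × 10^7 platelets incubated 30 min at 37 °C with 0.1 nM [125I]PTA-OH in Tris/NaCl/dextrose/indomethacin buffer, pH 7.4. Screening at 10^-7 and 10^-5 M. Filtration, gamma counting. Nonspecific binding set by a tetrahydrocarbazole-acetic acid antagonist. Triplicate.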

[2] = molecular target: T2, Thromboxane A2 receptor (Homo sapiens, UniProt P21731); assay: Tested in vitro for inhibition constant against TXA2 / PGH-2 receptor using [125I]PTA-OH binding affinity to human platelets
T2 sequence (P21731 whole entry): T1 sequence (whole entry)

[3] = molecular target: T1, Thromboxane A2 receptor (Homo sapiens); assay: In vitro for percent inhibition against TXA2 / PGH-2 receptor using [125I]PTA-OH in human platelets at 10 e-5 M; procedure, shortened: as §1
[4] = system: Cavia porcellus; assay: In vivo inhibition of […]- epoxymethano-PGH2 (1 uM) induced platelet aggregation of guinea pig platelet-rich plasma (PRP) 1 hr after per os administration at 0.3 mg/kg po; format: functional
Procedure, shortened: (§2)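 Guinea pigs dosed orally. Platelet-rich plasma taken 1 h later and aggregation triggered with 11,9-epoxymethano-PGH2 (U-IPA) at 1 µM.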

[5] = system: Cavia porcellus; assay: In vivo inhibition of […]- epoxymethano-PGH2 (1 uM) induced platelet aggregation of guinea pig platelet-rich plasma (PRP) 1 hr after per os administration at 1 mg/kg po; format: functional; procedure, shortened: as §2

Row | SMILES | inhibition [1] | Ki [2] | inhibition [3] | inhibition in vivo at 0.3 mg/kg [4] | inhibition in vivo at 1 mg/kg [5]
1 | O=C(O)[C@@H]1CC=CC[C@@H]1c1nc2cc(F)ccc2n1Cc1ccc(Cl)cc1 | 15% | 510 nM | 96% |  | 
2 | CC(C)(CC(=O)O)Cc1nc2cc(F)ccc2n1Cc1ccc(Br)cc1 | 92% | 12 nM | 95% |  | 
3 | CC(CC(=O)O)Cc1nc2ccccc2n1Cc1ccc(Cl)cc1 (stereo not given) | 10% |  | 100% |  | 
4 | CC(C)(CC#N)Cc1nc2ccccc2n1Cc1ccc(Cl)cc1 | 0% |  | 0% |  | 
5 | COc1ccc(Cn2c(CC(C)(C)CC(=O)O)nc3cc(Cl)ccc32)cc1 | 95% | 20 nM | 100% |  | 
6 | CC(C)(CC(=O)O)Cc1nc2ccccc2n1Cc1ccc([N+](=O)[O-])cc1 | 83% |  | 100% |  | 
7 | O=C(O)CCc1nc2cc(F)ccc2n1Cc1ccc(Cl)cc1 | 0% | 5600 nM | 64% |  | 
8 | CCC(CC)(CC(=O)O)Cc1nc2ccccc2n1Cc1ccc(Cl)cc1 | 35% | 160 nM | 97% |  | 
9 | CC(C)(CC(=O)O)Cc1nc2cc(Cl)ccc2n1Cc1ccc(Cl)cc1 | 74% |  | 99% |  | 
10 | CC(C)(CC(=O)O)Cc1nc2cc(Cl)ccc2n1Cc1ccc(Br)cc1 | 98% |  | 100% |  | 
11 | O=C(O)CCCSc1nc2cccnc2n1Cc1ccc(Cl)cc1 | 27% |  | 64% |  | 
12 | CC(C)(CC(=O)O)Cc1nc2ccccc2n1Cc1ccc(O)cc1 | 50% |  | 96% |  | 
13 | CSc1ccc(Cn2c(CC(C)(C)CC(=O)O)nc3cc(F)ccc32)cc1 | 100% |  | 100% |  | 
14 | O=C(O)CC(Cc1nc2ccccc2n1Cc1ccc(Cl)cc1)c1ccccc1 (stereo not given) | 0% |  | 17% |  | 
15 | CSc1ccc(Cn2c(CC(C)(C)CC(=O)O)nc3cc(Cl)cnc32)cc1 | 82% | 7 nM | 87% |  | 
16 | O=C(O)CC1CCCc2c1n(Cc1ccc(Cl)cc1)c1ccc(F)cc21 (stereo not given) | 100% | 15.3 nM | 100% |  | 
17 | CC(C)(CC(=O)O)Cc1nc2cc(Cl)ccc2n1Cc1ccc(Cl)c(Cl)c1 | 71% | 12 nM | 92% |  | 
18 | O=C(O)CCCSc1nc2cc(F)ccc2n1Cc1ccc(Cl)cc1 | 8% |  | 93% |  | 
19 | CC(C)(CC(=O)O)c1nc2ccccc2n1Cc1ccc(Cl)cc1 | 0% |  | 28% |  | 
20 | O=C(O)COc1ccc(CCNS(=O)(=O)c2ccccc2)cc1 | 13% |  | 95% |  | 

Row | SMILES | inhibition [1] | Ki [2] | inhibition [3] | inhibition in vivo at 0.3 mg/kg [4] | inhibition in vivo at 1 mg/kg [5]
21 | CC(C)(CC(N)=O)Cc1nc2ccccc2n1Cc1ccc(Cl)cc1 | 7% |  | 90% |  | 
22 | CC(C)(CC(=O)O)Cc1nc2ccccc2n1Cc1ccc(Br)cc1 | 86% | 16 nM | 96% |  | 
23 | COc1ccc(Cn2c(CC(C)(C)CC(=O)O)nc3cc(F)ccc32)cc1 | 79% | 4 nM | 100% |  | 
24 | COc1ccc(Cn2c(CC(C)(C)CC(=O)O)nc3ccccc32)cc1 | 89% |  | 100% |  | 
25 | CC(C)(CC(=O)O)Cc1nc2cc(F)ccc2n1Cc1ccc(Cl)cc1F | 58% |  | 77% |  | 
26 | CC(Sc1nc2cc(F)ccc2n1Cc1ccc(Cl)cc1)C(=O)O (stereo not given) | 9% |  | 83% |  | 
27 | O=C(O)CC1(Cc2nc3cc(F)ccc3n2Cc2ccc(Cl)cc2)CCCC1 | 71% |  | 100% |  | 
28 | CC(C)(CC(=O)O)Cc1nc2ccccc2n1Cc1ccc(Br)cc1F | 88% | 11 nM | 99% |  | 
29 | Cc1ccc(Cn2c(CC(C)(C)CC(=O)O)nc3ccccc32)cc1 | 52% |  | 100% |  | 
30 | CC(C)(CC(=O)O)Cc1nc2cc(Cl)ccc2n1Cc1ccc(Br)cc1F | 74% |  | 95% |  | 
31 | CC(C)(CC(=O)O)Cc1nc2cc(Br)ccc2n1Cc1ccc(Cl)cc1 | 38% |  | 67% |  | 
32 | CC(C)(CC(=O)O)Cc1nc2ccccc2n1Cc1ccc(F)cc1 | 66% |  | 100% |  | 
33 | O=C(O)CC1(Cc2nc3cc(F)ccc3n2Cc2ccc(Cl)cc2)CCCCC1 | 0% | 870 nM | 98% |  | 
34 | CCC(C)(CC(=O)O)Cc1nc2ccccc2n1Cc1ccc(Cl)cc1 (stereo not given) | 57% |  | 100% |  | 
35 | CC(C)(CC(=O)O)Cc1nc2ccccc2n1Cc1ccc(Cl)cc1 | 85% |  | 100% |  | 
36 | CC(C)(CC(=O)O)Cc1nc2cc(Cl)cnc2n1Cc1ccc(Cl)cc1 [MIPITROBAN] | 97% | 21 nM | 100% | 44% | 81%
37 | O=C(O)CCCSc1nc2cc(Cl)cnc2n1Cc1ccc(Br)cc1F | 24% |  | 60% |  | 
38 | CC(C)(CC(=O)O)Cc1nc2cc(F)ccc2n1Cc1ccc(Cl)cc1 | 94% | 7.8 nM | 100% |  | 
39 | CC(C)(CC(=O)O)Cc1nc2cc(Cl)ccc2n1Cc1ccc(Cl)cc1F | 77% |  | 87% |  | 
40 | COc1ccc2c(c1)nc(CC(C)(C)CC(=O)O)n2Cc1ccc(Cl)cc1 | 44% |  | 100% |  | 

Row | SMILES | inhibition [1] | Ki [2] | inhibition [3] | inhibition in vivo at 0.3 mg/kg [4] | inhibition in vivo at 1 mg/kg [5]
41 | O=C(O)[C@H]1CCC[C@@H]1c1nc2cc(F)ccc2n1Cc1ccc(Cl)cc1 | 37% | 140 nM | 100% |  | 
42 | CC(C)(Sc1nc2cc(Cl)cnc2n1Cc1ccc(Cl)cc1)C(=O)O | 30% |  | 100% |  | 
43 | CC(C)(CC(=O)O)Cc1nc2cc(F)ccc2n1Cc1ccc(Br)cc1F | 98% |  | 100% |  | 
44 | CC(C)(CCC(=O)O)Cc1nc2cc(F)ccc2n1Cc1ccc(Cl)cc1 | 56% | 23 nM | 87% |  | 
45 | CC(C)(CC(=O)O)Cc1nc2cc(F)ccc2n1Cc1ccc(Cl)c(Cl)c1 | 89% |  | 92% |  | 
46 | O=C(O)CCCCSc1nc2cc(F)ccc2n1Cc1ccc(Cl)cc1 | 28% |  | 100% |  | 
47 | CC(C)(CC(=O)O)Cc1nc2cc(Cl)ccc2n1Cc1ccc(S(C)(=O)=O)cc1 | 69% |  | 82% |  | 
48 | CC(C)(Cc1nc2cc(F)ccc2n1Cc1ccc(Cl)cc1)C(=O)O | 0% | 1700 nM | 50% |  | 
49 | CC(C)(CC(=O)O)Cc1nc2ccccc2n1Cc1ccccc1 | 13% |  | 95% |  | 
50 | O=C(O)CC1(Cc2nc3cc(F)ccc3n2Cc2ccc(Cl)cc2)CC1 | 80% | 52 nM | 98% |  | 
51 | CSc1ccc(Cn2c(CC(C)(C)CC(=O)O)nc3cc(Cl)ccc32)cc1 | 87% | 6 nM | 89% |  | 
52 | CC(C)(CC(=O)O)Cc1nc2ccccc2n1Cc1cccc(C(F)(F)F)c1 | 49% |  | 100% |  | 
53 | O=C(O)[C@H]1CC[C@@H]1c1nc2cc(F)ccc2n1Cc1ccc(Cl)cc1 | 2% | 810 nM | 97% |  | 
54 | CC(C)(CC(=O)O)Cc1nc2cc(F)ccc2n1Cc1ccc(S(C)(=O)=O)cc1 | 100% |  | 100% |  | 
55 | O=C(O)CCCSc1nc2cc(Cl)cnc2n1Cc1ccc(Cl)cc1 | 6% |  | 39% |  | 
56 | CC(C)(CC(=O)O)Cc1nc2cccnc2n1Cc1ccc(Cl)cc1 | 41% | 39 nM | 62% |  | 
57 | CC(C)(Sc1nc2cc(F)ccc2n1Cc1ccc(Cl)cc1)C(=O)O | 3% | 670 nM | 83% |  | 
58 | CC(C)(CC(=O)O)Cc1nc2cc(Cl)c(Cl)cc2n1Cc1ccc(Cl)cc1 | 14% |  | 100% |  | 
